Measurements: ChEMBL document CHEMBL1135862, “Bioactive 4-substituted-6-methyl-2-pyrones with promising cytotoxicity against A2780 and K562 cell lines” (Bioorg Med Chem Lett, 2002)

Columns and labels:
[1] = test system: A2780; test: Inhibitory concentration in vitro for cytotoxic activity against A 2780 human ovarian carcinoma cells; assay type: functional, cell-based
How it was run: (§1)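 MTT assay in 96-well plates, seeding 400–1000 cells/well. Cells recover 24 h, then drug in medium is added, three wells per dose. Incubate 5 days at 37 °C in 5% CO₂. Add MTT (3 mg/mL) for 3 h, dissolve formazan in DMSO, read at 540 nm minus 620 nm. Percent growth inhibition per dose comes from duplicate experiments, reported as mean and SD; IC50 is derived from these.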

[2] = test system: Bacillus subtilis; test: Antimicrobial activity against Bacillus subtilis after 96 hr incubation; assay type: functional; design: concentration or dose not given beside the values
How it was run: (§2)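 Agar diffusion on cellulose disks loaded with 200 µg compound each. Bacteria read after 96 h, yeasts after 48 h. Activity is recorded as the radius in mm, or percent, of the inhibition zone. Squalestatin S1 (200 µg/disk) served as control in the yeast assay.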

[3] = test system: Candida albicans; test: Anti fungal activity against Candida albicans after 48 hr incubation; assay type: functional; design: concentration or dose not given beside the values; how it was run: as §2
[4] = test system: Candida albicans; test: Antimicrobial activity against Candida albicans after 48 hr incubation; assay type: functional; how it was run: as §2
[5] = test system: Escherichia coli; test: Antimicrobial activity against Escherichia coli after 96h incubation; assay type: functional; how it was run: as §2
[6] = test system: Escherichia coli; test: Antimicrobial activity against the Escherichia coli after 96 hr incubation; assay type: functional; design: concentration or dose not given beside the values; how it was run: as §2
[7] = test system: K562; test: Inhibitory concentration in vitro for cytotoxic activity against K 562 human chronic myelogenous leukemia cells; assay type: functional, cell-based; how it was run: as §1
[8] = test system: Schizosaccharomyces pombe; test: (§3) Antimicrobial activity against Schizosaccharomyces pombe after 48 hr incubation; assay type: functional; design: concentration or dose not given beside the values; how it was run: as §2
[9] = test system: Schizosaccharomyces pombe; test: as §3; assay type: functional; how it was run: as §2
[10] = test system: Saccharomyces cerevisiae; test: Antimicrobial activity against Saccharomyces cerevisiae after 48 hr incubation; assay type: functional; how it was run: as §2
[11] = test system: Staphylococcus aureus; test: The compound was evaluated for anti microbial activity against Staphylococcus aureus after 96 hr incubation; assay type: functional; design: concentration or dose not given beside the values; how it was run: as §2
[12] = test system: Staphylococcus aureus; test: Antimicrobial activity against Staphylococcus aureus after 96h incubation; assay type: functional; how it was run: as §2
[13] = test system: Bacillus subtilis; test: Antimicrobial activity against Bacillus subtilis after 96h incubation; assay type: functional; how it was run: as §2
[14] = test system: Schizosaccharomyces pombe; test: The compound was evaluated for antimicrobial activity against Schizosaccharomyces pombe after 48 hr incubation; assay type: functional; how it was run: as §2
[15] = test system: Saccharomyces cerevisiae; test: Compound was evaluated for anti fungal activity against Saccharomyces cerevisiae after 48 hr incubation; assay type: functional; how it was run: as §2

Compound	IC50 [1] [µM]	Inhibition [2] [%]	Inhibition [3] [%]	Inhibition [4] [mm]	Inhibition [5] [mm]	Inhibition [6] [%]	IC50 [7] [µM]	Inhibition [8] [%]	Inhibition [9] [mm]	Inhibition [10] [mm]	Inhibition [11] [%]	Inhibition [12] [mm]	Inhibition [13] [mm]	Inhibition [14]	Inhibition [15] [%]
CCCCCC#Cc1cc(C)oc(=O)c1	2.9	21.6	25	22	19	21.6	11.1	56.8	50	0	23.9	21	19	–	–
CCc1cc(C)oc(=O)c1	> 50	–	–	0	21	23.8	> 50	–	–	0	–	0	0	0 radii mm-1	–
CCCC#Cc1cc(C)oc(=O)c1	4.8	20.5	12.5	11	22	25	17.8	32.9	29	0	23.9	21	18	–	–
CCCCC/C=C/c1cc(C)oc(=O)c1	> 50	20.5	23.9	21	18	20.5	> 50	38.6	34	0	19.3	17	18	–	–
Cc1cc(C#CCOC2CCCCO2)cc(=O)o1 (centres undefined)	2.1	22.7	14.8	13	17	19.3	4	20.5	18	0	34.1	30	20	–	–
CCCCCCCc1cc(C)oc(=O)c1	41.8	18.2	18.2	16	17	19.3	28.7	–	30	5	15.9	14	16	34.1%	5.7
C#Cc1cc(C)oc(=O)c1	3.1	19.3	40.9	36	16	18.2	2	45.5	40	40	34.1	30	17	–	45.4
